Data as given in paper PMC12398706 (ACS chemical neuroscience, 2025).
Where a name gives a salt, the structure may show the parent alone. Read-outs that look alike come from different tables or passages of the source.

Experiments:
NET = NET (Homo sapiens, UniProt P23975); experiment: NIMH PDSP radioligand binding, NET; conditions: 10 μM; N = 1 in quadruplicate
How it was run: (§1)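 Outsourced screen run by the NIMH Psychoactive Drug Screening Program across a broad target panel. Test compound at 10 μM; read-out was % inhibition of binding of a radiolabelled ligand specific to each target. Single experiment (N = 1) run in quadruplicate, with the averaged value reported.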

SERT [1] = biological target: T1, SERT (Homo sapiens, UniProt P31645); conditions: cited from earlier work
5-HT3 receptors = biological target: T2, 5-HT3 receptors (Homo sapiens, UniProt P46098); experiment: NIMH PDSP radioligand binding, 5-HT3; conditions: 10 μM; N = 1 in quadruplicate
T2 sequence (P46098 24-478): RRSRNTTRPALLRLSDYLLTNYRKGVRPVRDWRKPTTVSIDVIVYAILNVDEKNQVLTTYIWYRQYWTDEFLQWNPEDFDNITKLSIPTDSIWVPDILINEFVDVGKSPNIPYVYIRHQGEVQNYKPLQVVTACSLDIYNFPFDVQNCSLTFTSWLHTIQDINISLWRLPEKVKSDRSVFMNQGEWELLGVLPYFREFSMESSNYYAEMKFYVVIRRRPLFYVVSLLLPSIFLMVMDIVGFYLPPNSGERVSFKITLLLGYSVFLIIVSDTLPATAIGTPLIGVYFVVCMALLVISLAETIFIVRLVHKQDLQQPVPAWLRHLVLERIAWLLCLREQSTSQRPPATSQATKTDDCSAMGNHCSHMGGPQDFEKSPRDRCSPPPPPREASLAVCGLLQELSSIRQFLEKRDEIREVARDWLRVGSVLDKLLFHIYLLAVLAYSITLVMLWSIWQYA
How it was run: as §1

SERT-PG^601,602AA = SERT-PG^601,602AA (Homo sapiens, UniProt P31645, G602A/P601A); experiment: SERT pharmacochaperoning assay; format: cell-based; conditions: 20 μM, 24 h; normalized to vehicle (0.2% DMSO = 0%) and 20 μM noribogaine = 100%
How it was run: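 HEK293T cells (DMEM, 10% FBS) were transfected at seeding with the misfolding SERT-PG601,602AA plasmid (0.1 μg/well) and kept overnight at 37 °C, 5% CO2. They were then exposed 24 h to test compound at a final 20 μM (0.2% DMSO) in fresh medium. Four 10-min washes with supplemented HBSS preceded 10-min uptake of 40 nM [3H]5-HT. Cells were washed, lysed in 10 mM NaOH and scintillation-counted.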

adrenergic receptors = experiment: NIMH PDSP radioligand binding, adrenergic receptors; conditions: 10 μM; N = 1 in quadruplicate
How it was run: as §1

DAT = DAT (Homo sapiens, UniProt Q01959); experiment: NIMH PDSP radioligand binding, DAT; conditions: 10 μM; N = 1 in quadruplicate
How it was run: as §1

5-HT2B = 5-HT2B (Homo sapiens, UniProt P41595); experiment: NIMH PDSP radioligand binding, 5-HT2B; conditions: 10 μM; N = 1 in quadruplicate
How it was run: as §1

sigma 1 = experiment: NIMH PDSP radioligand binding, sigma 1; conditions: 10 μM; N = 1 in quadruplicate
How it was run: as §1

SERT [2] = biological target: T1, SERT; experiment: SERT efflux assay; format: cell-based; conditions: for SERT efflux, single concentration: 10 μM, normalized to vehicle (0.1% DMSO = 0%) and 100 μM PCA = 100%
How it was run: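 hSERT-N1-pEYFP transfected (0.1 μg/well) into HEK293T cells (DMEM, 10% FBS) at seeding, 24 h before assay. In HBSS with 2 mM MgCl2, 2 mM CaCl2 and 5 mM HEPES at 37 °C, cells were loaded with 40 nM [3H]5-HT for 20 min, washed, then exposed 20 min to test compound (final 10 μM–1 nM, 0.1% DMSO). After washing and NaOH lysis, retained radioactivity was scintillation-counted. EC50/Span came from three-parameter log(agonist)-response fits.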

H1 = H1 (Homo sapiens, UniProt P35367); experiment: NIMH PDSP radioligand binding, H1; conditions: 10 μM; N = 1 in quadruplicate
How it was run: as §1

SERT [3] = biological target: T1, SERT; experiment: NIMH PDSP radioligand binding, SERT; conditions: 10 μM; N = 1 in quadruplicate
SERT [4] = biological target: T1, SERT; format: cell-based
sigma 2 = experiment: NIMH PDSP radioligand binding, sigma 2; conditions: 10 μM; N = 1 in quadruplicate
How it was run: as §1

SERT [5] = biological target: T1, SERT; conditions: cocaine 10 μM; value taken from a previous report; cited from earlier work
serotonin uptake = conditions: cited from earlier work
SERT [6] = biological target: T1, SERT; conditions: cited from earlier work; remark: listed apart in the source
[7] = concentration-response, compared to UCD0184

Sequence of NET (P23975 whole entry): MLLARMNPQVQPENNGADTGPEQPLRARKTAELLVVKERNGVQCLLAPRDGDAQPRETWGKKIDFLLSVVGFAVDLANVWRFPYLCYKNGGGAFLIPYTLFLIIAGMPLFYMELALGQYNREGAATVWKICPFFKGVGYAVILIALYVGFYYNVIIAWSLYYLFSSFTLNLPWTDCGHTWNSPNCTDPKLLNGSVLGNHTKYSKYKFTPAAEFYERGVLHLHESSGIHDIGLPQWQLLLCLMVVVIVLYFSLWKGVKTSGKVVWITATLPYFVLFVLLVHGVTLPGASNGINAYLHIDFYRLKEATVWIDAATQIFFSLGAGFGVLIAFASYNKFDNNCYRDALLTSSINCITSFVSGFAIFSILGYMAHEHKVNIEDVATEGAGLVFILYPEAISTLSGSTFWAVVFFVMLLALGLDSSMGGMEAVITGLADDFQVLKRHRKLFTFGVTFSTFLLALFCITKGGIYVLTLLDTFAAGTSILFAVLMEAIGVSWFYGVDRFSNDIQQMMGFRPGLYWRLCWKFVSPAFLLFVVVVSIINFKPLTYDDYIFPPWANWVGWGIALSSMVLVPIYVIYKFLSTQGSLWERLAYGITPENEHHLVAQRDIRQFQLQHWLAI
Sequence of H1 (P35367 whole entry): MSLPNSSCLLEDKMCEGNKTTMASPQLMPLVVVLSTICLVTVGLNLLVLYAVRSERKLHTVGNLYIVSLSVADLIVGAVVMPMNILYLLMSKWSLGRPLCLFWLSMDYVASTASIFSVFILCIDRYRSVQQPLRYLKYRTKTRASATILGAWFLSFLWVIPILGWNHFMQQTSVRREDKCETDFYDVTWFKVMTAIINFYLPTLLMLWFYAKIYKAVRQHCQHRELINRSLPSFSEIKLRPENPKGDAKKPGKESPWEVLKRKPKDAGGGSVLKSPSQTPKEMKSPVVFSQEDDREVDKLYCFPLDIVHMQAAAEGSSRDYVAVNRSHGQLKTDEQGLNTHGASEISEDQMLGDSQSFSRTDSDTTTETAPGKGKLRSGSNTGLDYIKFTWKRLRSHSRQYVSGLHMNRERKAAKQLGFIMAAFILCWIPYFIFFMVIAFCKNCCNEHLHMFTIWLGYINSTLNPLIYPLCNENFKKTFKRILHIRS
Sequence of DAT (Q01959 whole entry, species assumed): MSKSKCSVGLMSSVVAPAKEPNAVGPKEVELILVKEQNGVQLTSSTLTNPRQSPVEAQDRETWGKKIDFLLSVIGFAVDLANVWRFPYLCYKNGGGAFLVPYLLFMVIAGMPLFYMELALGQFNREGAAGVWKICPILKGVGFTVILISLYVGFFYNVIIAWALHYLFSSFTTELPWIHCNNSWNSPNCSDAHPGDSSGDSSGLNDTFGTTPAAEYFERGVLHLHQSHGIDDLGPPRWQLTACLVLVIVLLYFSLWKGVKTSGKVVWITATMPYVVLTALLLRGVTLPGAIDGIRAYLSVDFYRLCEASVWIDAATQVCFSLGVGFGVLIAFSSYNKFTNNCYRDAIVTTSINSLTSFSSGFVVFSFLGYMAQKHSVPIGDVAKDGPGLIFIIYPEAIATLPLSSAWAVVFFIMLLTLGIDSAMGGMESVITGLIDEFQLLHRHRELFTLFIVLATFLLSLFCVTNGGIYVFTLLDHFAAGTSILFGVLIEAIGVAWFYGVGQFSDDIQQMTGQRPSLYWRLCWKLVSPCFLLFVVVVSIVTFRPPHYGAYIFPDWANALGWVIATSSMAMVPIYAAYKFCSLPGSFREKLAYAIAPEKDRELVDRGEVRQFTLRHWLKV
Sequence of 5-HT2B (P41595 whole entry, species assumed): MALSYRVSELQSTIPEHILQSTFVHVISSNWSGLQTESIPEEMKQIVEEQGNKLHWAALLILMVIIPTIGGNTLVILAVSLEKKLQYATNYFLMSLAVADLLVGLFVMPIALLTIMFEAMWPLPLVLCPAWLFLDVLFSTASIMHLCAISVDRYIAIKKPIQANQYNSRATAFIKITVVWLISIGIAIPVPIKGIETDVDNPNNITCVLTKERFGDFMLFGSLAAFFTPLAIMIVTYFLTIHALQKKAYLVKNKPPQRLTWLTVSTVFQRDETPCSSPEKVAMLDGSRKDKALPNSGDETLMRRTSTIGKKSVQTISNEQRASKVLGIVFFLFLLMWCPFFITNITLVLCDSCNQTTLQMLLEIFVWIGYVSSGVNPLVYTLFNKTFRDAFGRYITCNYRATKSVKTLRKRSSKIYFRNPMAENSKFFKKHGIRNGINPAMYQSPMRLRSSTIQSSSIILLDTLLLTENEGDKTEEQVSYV

CN1C2C=C(c3c[nH]c4ccccc34)CC1CC2 (centres unmarked) [UCD0184]
% inhibition of radioligand binding at NET (in words) (NET): potent ligands
selectivity for SERT over DAT (SERT [1]): approximately 10 fold
selectivity for SERT over NET (SERT [1]): ~100 fold
% inhibition of radioligand binding at 5-HT3 (in words) (5-HT3 receptors): high affinity
SERT pharmacochaperoning efficacy compared to noribogaine (SERT-PG^601,602AA): did not act as a SERT pharmacochaperone
% inhibition of radioligand binding at adrenergic receptors (in words) (adrenergic receptors): potent ligands
% inhibition of radioligand binding at DAT (in words) (DAT): potent ligands
% inhibition of radioligand binding at 5-HT2B (in words) (5-HT2B): potent ligands
% inhibition of radioligand binding at sigma 1 (in words) (sigma 1): potent ligands
SERT efflux, single concentration (SERT [2]; HEK293T): appreciable 5-HT efflux
type of serotonin releasing agent (SRA): full or partial (SERT [2]; SERT-transfected HEK293T cells): full
SERT efflux Span (Emax) (SERT [2]; concentration-response, normalized to vehicle 0% and 100 μM PCA 100%): 75.1%
EC50 (SERT [2]; read-out: SERT efflux EC50, concentration-response, HEK293T): 0.582 µM
% inhibition of radioligand binding at H1 (in words) (H1): potent ligands
% inhibition of radioligand binding at SERT (in words) (SERT [3]): substantial binding
SERT inhibition Span (Emax) (SERT [4]): 105%
SERT inhibition, single concentration (SERT [4]): near full inhibition
EC50 (SERT [4]; read-out: SERT inhibition EC50, concentration-response, HEK293T): 1.1 µM
% inhibition of radioligand binding at sigma 2 (in words) (sigma 2): potent ligands

COC(=O)[C@H]1[C@@H](OC(=O)c2ccccc2)C[C@@H]2CC[C@H]1N2C [cocaine, (−)-cocaine hydrochloride]
SERT inhibition, single concentration (SERT [5]): ~ 50%

CN1C2C=C(c3c[nH]c4ccc(F)cc34)CC1CC2 (centres unmarked) [UCD0093]
% inhibition of radioligand binding at NET (in words) (NET): potent ligands
% inhibition of radioligand binding at 5-HT3 (in words) (5-HT3 receptors): high affinity
% inhibition of radioligand binding at adrenergic receptors (in words) (adrenergic receptors): potent ligands
% inhibition of radioligand binding at DAT (in words) (DAT): potent ligands
% inhibition of radioligand binding at 5-HT2B (in words) (5-HT2B): potent ligands
% inhibition of radioligand binding at sigma 1 (in words) (sigma 1): potent ligands
SERT efflux potency and efficacy (in words) (SERT [2]; [7]): minimal effect on SERT efflux
% inhibition of radioligand binding at H1 (in words) (H1): potent ligands
% inhibition of radioligand binding at SERT (in words) (SERT [3]): substantial binding
SERT inhibition potency and efficacy (in words) (SERT [4]; [7]): drastically increased SERT inhibition potency
% inhibition of radioligand binding at sigma 2 (in words) (sigma 2): potent ligands

CN1[C@@H]2C[C@@H](OC(=O)[C@H](CO)c3ccccc3)C[C@H]1[C@@H]1O[C@@H]12 [scopolamine, scopolamine hydrobromide trihydrate, reference compound]
SERT inhibition, single concentration (SERT [4]): meaningful levels of SERT inhibition

CN1C2CCC1CC(OC(=O)c1ccccc1)C2 (centres unmarked) [tropacocaine]
serotonin uptake inhibition activity relative to cocaine (in words) (serotonin uptake): reduced activity relative to cocaine
SERT efflux, single concentration (SERT [2]; HEK293T): no effect
SERT binding affinity relative to cocaine (in words) (SERT [6]): reduced activity relative to cocaine
